A selection: hits, their analogues and other compounds. The true share with any hit is near 2.9%.
DENV2 CPE rescue – inhibitors of DENV2 cytopathic effect, primary screen, cell-based, plate reader, single concentration | DENV2-infected cells, cytopathic effect rescue | CPE inhibition, % at 9.99 µM | 350,000 tested, 1.7% active | AID 651640, 2012; in the data active means CPE inhibition above about 20%, passing the limit was not always enough; tested in BHK-21 cells;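 further: 0% = median of neutral control wells and 100% = median of positive control wells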
SIRT5 block – SIRT5 desuccinylase inhibitors, primary screen, biochemical, fluorescence imaging, single point, set 5. NAD-dependent protein deacylase sirtuin-5, mitochondrial (Homo sapiens), Q9NXA8. Purified SirT5, succinyl-peptide AMC, trypsin-coupled fluorescence. inhibition, % at 15 µM. 330,000 tested, 1.1% active; in the data active means inhibition above about 15%
E-sel inducer – E-selectin induction in HUVECs, primary screen, imaging, HUVEC, immunofluorescence imaging, single point. 260,000 tested, 0.37% active. activation, % at 7.58 µM. AID 686992, 2013. normalized: neutral wells 0, TNF-alpha wells 100;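 active means mean E-selectin-positive cell signal at least 10% of the positive control, reached in at least 60% of replicates, without over 20% cell loss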
Target sequence (P16581 whole entry, looked up): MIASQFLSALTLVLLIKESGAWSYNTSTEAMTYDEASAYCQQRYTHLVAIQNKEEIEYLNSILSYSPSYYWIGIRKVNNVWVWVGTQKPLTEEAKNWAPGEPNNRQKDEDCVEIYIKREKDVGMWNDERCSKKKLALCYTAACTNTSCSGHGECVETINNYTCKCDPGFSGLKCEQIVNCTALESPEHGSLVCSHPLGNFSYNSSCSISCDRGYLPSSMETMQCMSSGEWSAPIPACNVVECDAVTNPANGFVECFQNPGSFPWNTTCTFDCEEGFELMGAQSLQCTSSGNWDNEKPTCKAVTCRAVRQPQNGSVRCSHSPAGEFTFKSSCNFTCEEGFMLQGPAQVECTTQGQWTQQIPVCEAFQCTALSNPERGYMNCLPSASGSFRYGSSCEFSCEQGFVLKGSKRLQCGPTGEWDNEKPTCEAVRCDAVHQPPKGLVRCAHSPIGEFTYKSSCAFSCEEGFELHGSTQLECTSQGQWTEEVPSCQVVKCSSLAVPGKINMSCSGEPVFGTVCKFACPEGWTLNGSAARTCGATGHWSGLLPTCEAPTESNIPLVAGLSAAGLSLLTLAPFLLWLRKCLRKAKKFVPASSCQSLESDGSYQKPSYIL
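Read-out basis: % PE-positive cells; Test system: HUVEC primary endothelial cells; Technique: immunofluorescence imaging; Dosing: single-point compound dose.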
* marks the source's active call; other numbers are inactive results; ? = inconclusive; nt = no result given.

SMILES	DENV2 CPE rescue	SIRT5 block	E-sel inducer
CC(C)(C)[C@H]1C=C(C(=O)N2CCCC2)O[C@@H](OCc2ccc(CO)cc2)C1	18	1	nt
CCc1nnc(NC(=O)CSc2nnc(-c3ccco3)o2)s1	4	-3	nt
O=C(O)c1ccc(CNC(=O)C2CCCN2C(=O)OCc2ccccc2)cc1 (configuration not stated)	25*	-1	0
C[C@@H]1CN([C@H](C)CO)C(=O)c2cccc(NC(=O)c3ccncc3)c2O[C@H]1CN(C)S(=O)(=O)c1ccccc1	?	nt	32*
CC(C)NC(=O)Nc1cccc2c1O[C@@H](CN(C)Cc1ccc(C(F)(F)F)cc1)[C@@H](C)CN([C@H](C)CO)C2=O	?	3	53*
CC1(C)Oc2cc3oc(C(=O)O)cc(=O)c3cc2-c2ccccc21	13	nt	1
COc1ccc(C(=O)N2C[C@@H]3[C@H](c4ccccc42)[C@@H](CO)N3Cc2ccccc2)cc1	-4	12	0
O=C(CN1CCN(Cc2ccc(F)cc2Cl)C1=O)NCCc1ccccc1	3	nt	2
Oc1cc2c(cc1O)[C@@H](c1ccccc1)CNCC2	-1	-1	1
C[C@@H]1CN([C@@H](C)CO)C(=O)c2cc(C#CC3CC3)cnc2O[C@@H]1CN(C)Cc1ccncc1	4	5	-1
O=C(NC1CCCCC1)[C@@H]1[C@@H](CO)[C@@H]2Cn3c(cccc3=O)[C@H]1N2Cc1cccnc1	136*	1	0
Cc1ccc(S(=O)(=O)N(C)C[C@@H]2OCCCC[C@@H](C)Oc3ccc(NC(=O)Nc4ccc5c(c4)OCO5)cc3C(=O)N([C@H](C)CO)C[C@H]2C)cc1	6	3	nt
Cc1ccccc1-n1ncc2c1CC(C)(C)CC2NC(=O)CSc1ccncc1 (configuration not stated)	108*	0	-2
C#Cc1ccc([C@@H]2C=C(C(=O)Nc3ccccc3)O[C@H](OCC)[C@H]2CCCO)cc1	-3	6	0
COc1cc(C(=O)NCCCN2CCCC2=O)ccc1OCc1ccc(Cl)cc1Cl	-7	2	nt
O=S(=O)(CCN1CCOCC1)c1ccc(Cl)cc1	-13	1	0
CC(=O)c1cc(CC(=O)N2CCc3c([nH]c4ccccc34)C2c2ccccn2)cs1 (configuration not stated)	1	-2	nt
COc1ccccc1CN1[C@H](CO)[C@H](c2ccccc2)C12CN(C(C)=O)C2	-2	17*	0
Cc1ccc(NC(=O)CSC(C)C(=O)NCCc2ccccn2)cc1 (configuration not stated)	0	-3	5
Cc1ccc(S(=O)(=O)N(CC(=O)NC2CC2)c2ccc(C)c(Cl)c2)cc1	-1	1	-1
COc1ccc(C)cc1NC(=O)CNC(c1ccccc1)c1ccccc1	4	-3	nt
O=S(=O)(NC1CCN(Cc2ccc(OCCO)cc2)CC1)c1cc(C(F)(F)F)ccc1Cl	29*	nt	nt
CC(=O)N[C@@H]1C=C[C@H](CC(=O)NCc2ccc(Cl)cc2)O[C@@H]1CO	3	-4	0
CCNC(=O)[C@@H]1[C@@H](CO)[C@@H]2Cn3c(ccc(-c4ccccc4OC)c3=O)[C@@H]2N1S(C)(=O)=O	-7	-3	0
C[C@H](CO)N1C[C@H](C)[C@@H](CN(C)S(=O)(=O)c2ccccc2)OCCCC[C@H](C)Oc2ccc(NC(=O)Nc3ccc4c(c3)OCO4)cc2C1=O	29*	-1	0
SMILES	DENV2 CPE rescue	SIRT5 block	E-sel inducer
CCCCc1ccc(NS(=O)(=O)c2c(C)n(C)c(=O)n(C)c2=O)cc1	6	-1	3
O=C(Nc1nnc(-c2ccco2)o1)c1cccc(Cl)c1	2	-4	nt
COc1ccc2sc(-c3ccccc3OC)c(-c3ccc(O)cc3)c2c1	?	0	42*
CCOC(=O)N1CCN(C(=O)/C(=C/c2cccs2)NC(=O)c2cccs2)CC1	2	17*	nt
Cc1cccn2c(=O)c3cc(C(=O)NC4CCCCC4)c(=N)n(Cc4ccc(F)cc4)c3nc12	15	0	4
COc1ccc(C(=O)N2CCC[C@H]2C(=O)N2CCC[C@@H]2C(=O)NCc2ccccc2)cc1F	20	1	0
Cc1noc(C)c1S(=O)(=O)Nc1ccc2c(c1)C(=O)N([C@@H](C)CO)C[C@@H](C)[C@@H](CN(C)Cc1ccc(C(F)(F)F)cc1)OCCCC[C@@H](C)O2	-3	27*	0
O=C(O)C1CSC(c2ccco2)N1 (configuration not stated)	-3	16*	-2
C[C@@H]1CCCCO[C@@H](CN(C)C(=O)c2ccncc2)[C@@H](C)CN([C@H](C)CO)C(=O)c2cc(NC(=O)NC3CCCCC3)ccc2O1	27*	nt	0
COCCNC(=O)c1cccc(Nc2nc(-c3ccccc3)c3cc(Cl)ccc3n2)c1	11	0	nt
O=C(CN1CCCC1)Nc1sc2c(c1C(=O)Nc1ccc(Br)cc1)CCC2	-8	-7	0
C[C@H](CO)N1C[C@H](C)[C@@H](CN(C)Cc2ccc(C(F)(F)F)cc2)Oc2ccc(NC(=O)Cc3ccccc3)cc2CC1=O	-11	16*	0
COc1ccc(-c2ccc3c(c2)[C@H]2[C@H](CCN2C(=O)c2ccc4c(c2)OCO4)[C@H](CO)N3)cc1	-29	nt	3
Cn1c(SCC(=O)Nc2ccccc2F)nnc1-c1cccnc1	-3	nt	0
CCCNC(=S)NNC(=O)c1cc(-c2cccnc2)nc2ccccc12	-8	2	-1
COc1ccc(S(=O)(=O)N(C)C[C@H]2OCCCC[C@@H](C)Oc3ccc(NS(=O)(=O)c4cccs4)cc3C(=O)N([C@H](C)CO)C[C@H]2C)cc1	4	2	0

Source: PubChem
